CAL PDZ FP-1 – human CAL PDZ-peptide interaction inhibition; hit rate 0.02% among 330,000; purified CAL PDZ, TMR-peptide fluorescence polarization, 1 h; inhibition, % at 20 µM;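 active = highest replicate inhibition of at least 40%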;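 also: plate controls were DMSO neutral control wells for no effect and unlabeled competitor peptide control wells for full effect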
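Assay system – tagged CAL PDZ protein CerCALP, purified · Timing – 1 h at RT · Compound – single point, 20 µM · Measured by – fluorescence polarization from S- and P-plane intensities, G-factor corrected · Evaluation – inhibition from polarization loss · Probe or stimulus – TMR reporter peptide T*-PRC34 · Buffer or medium – pH 7.4 phosphate-saline buffer, reducing agent, detergent, IgG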
CAL PDZ FP-2 – blocks peptide binding to the human CAL PDZ domain; Q9HD26; purified CAL PDZ, TMR-peptide fluorescence polarization, 1 h; inhibition, % at 24.9 µM; hit rate 0.92% among 300,000; AID 602252;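 active = mean inhibition of at least 30% with at least half of replicates also reaching 30%; inconclusive = no clear call, values can overlap the other calls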;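 also: 0% = DMSO neutral control and 100% = excess unlabeled competitor peptide PRC23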
dFosB act – enhances mouse delta FosB homodimer DNA binding. purified delta FosB, TAMRA-CDK5 oligo fluorescence polarization; percent of positive-control signal above neutral wells. hit rate 0.99% among 340,000. P13346. activation, % at 25 µM;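 active = mean activation above about 17%, with every replicate also reaching it, limit read from the data, passing the limit was not always enough; inconclusive = only one of the two conditions met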
SR-BI DiI-HDL act – activators of SR-BI mediated HDL lipid uptake | CHO ldlA[mSR-BI] cells, DiI-HDL uptake fluorescence, 3 h; 100 = double the neutral-control signal | activation, % at 12.5 µM | hit rate 0.096% among 320,000;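 active = mean replicate activation of at least 60% and every replicate at or above 60%; inconclusive = mean or all-replicate condition met, but not both; inactive = mean below 60% and not all replicates reaching 60%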;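 also: 0% = median plate neutral-control signal and 100% = twice that signal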
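Test system: SR-BI-overexpressing, LDLR-lacking CHO cells. Measured by: DiI fluorescence, bottom read. Medium: Ham's F12 with 0.5% BSA, HEPES 25 mM, pH 7.4. Timing: 3 h uptake period with compound, 37 °C.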
SR-BI DiI inh – inhibitors of mouse SR-BI mediated HDL lipid uptake | Q61009 | ldlA[mSR-BI] CHO cells, DiI-HDL uptake fluorescence, 3 h | inhibition, % at 12.5 µM | hit rate 0.96% among 320,000 | AID 488896;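 active = mean replicate inhibition of at least 70% and a set share of replicates each scoring 70 or more; inconclusive = meets just one of the two criteria; inactive = fails both criteria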;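 also: 0% = median of neutral control wells and 100% = median of positive control wells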
Target sequence (Q61009 whole entry, looked up): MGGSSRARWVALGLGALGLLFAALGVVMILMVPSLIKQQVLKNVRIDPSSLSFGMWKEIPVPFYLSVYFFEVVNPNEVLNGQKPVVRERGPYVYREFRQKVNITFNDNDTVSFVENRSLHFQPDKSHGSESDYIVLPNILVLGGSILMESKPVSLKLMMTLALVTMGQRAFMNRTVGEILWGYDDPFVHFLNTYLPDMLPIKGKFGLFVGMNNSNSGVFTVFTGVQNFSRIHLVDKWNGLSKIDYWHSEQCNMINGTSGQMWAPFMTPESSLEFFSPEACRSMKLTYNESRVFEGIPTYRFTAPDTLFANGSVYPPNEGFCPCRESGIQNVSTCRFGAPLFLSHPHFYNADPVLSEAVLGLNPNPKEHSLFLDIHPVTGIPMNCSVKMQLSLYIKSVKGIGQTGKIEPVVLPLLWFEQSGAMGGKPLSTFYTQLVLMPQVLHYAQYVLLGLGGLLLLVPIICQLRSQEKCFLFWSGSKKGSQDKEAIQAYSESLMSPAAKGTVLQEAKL
* marks the source's active call; other numbers are inactive results; ? = inconclusive; . = no result given. This is a sample that favours compounds with a hit; in the whole collection about 2.8% have one here.

SMILES	CAL PDZ FP-1	CAL PDZ FP-2	dFosB act	SR-BI DiI-HDL act	SR-BI DiI inh
CCOc1ccc(NC(=O)CSc2nnc(Cc3csc(C)n3)o2)cc1	-1.0	-2.3	-4.0	-2.8	2.8
CCOC(=O)c1c[nH]c2c(Cl)ccc(Cl)c2c1=O	-1.9	.	-15.7	2.4	-2.4
COc1ccc(NC(=O)c2cc([N+](=O)[O-])ccc2N2CCCCC2)cc1	-1.2	-3.5	-4.1	-90.2	90.2*
Cc1ccc(CNC(=O)C(c2ccccc2)c2ccccc2)cc1	-0.4	94.2*	-6.2	-29.2	29.2
COc1ccc(N(C(=O)c2snc(C(N)=O)c2N)C(C(=O)NCc2ccccc2)c2ccc(O)cc2)cc1 (centres undefined)	-0.3	51.4*	1.5	10.9	-10.9
COc1ccc(-c2cc(C(=O)Nc3c(C)nn(Cc4ccccc4)c3C)no2)cc1	0.7	0.5	1.8	-76.3	76.3*
COc1ccc(-c2ccc(SCC(=O)c3ccccc3)nn2)cc1OC	-8.9	71.1*	-34.8	-9.4	9.4
O=S(=O)(c1ccc2c(c1)OCCO2)N(Cc1ccc(F)cc1)Cc1nnc(-c2cccs2)o1	-2.0	42.9*	-10.8	-1.0	1.0
Cc1ccc(C(C(=O)NC(C)(C)C)N(CC2CCCO2)C(=O)CCC(=O)Nc2ccccn2)cc1 (centres undefined)	-0.3	84.5*	-9.3	6.4	-6.4
COc1ccccc1C(=O)NNC(=O)c1ccc(NC(=O)C(C)C)cc1	-1.8	65.5*	1.7	-10.8	10.8
COc1cc(OC)cc(C(=O)NCCNc2nc3cc(C)cc(C)c3cc2C#N)c1	0.0	-3.4	-21.6	-52.5	52.5
Fc1ccc(-c2cnc3n2CCCCC3)cc1	0.3	.	-5.4	29.2	-29.2
CCCc1nc(SCc2ccc(OCC)cc2)n[nH]1	.	-3.0	-3.9	-8.7	8.7
O=C(N/N=C/c1ccc2nccnc2c1)c1ccncc1	-6.0	.	4.2	355.3*	-355.3
CC(=O)Nc1ccccc1-c1nc2ccccc2nc1OCC(=O)c1ccc(Br)cc1	.	-6.6	11.5	-8.7	8.7
Cc1cc2ccc3ccccc3c2cc1CN(C)C	-1.8	.	-17.6	-5.5	5.5
COc1ccccc1C(=O)Oc1ccccc1C(=O)Nc1ccccc1	-0.6	73.6*	-5.8	9.1	-9.1
NNc1nc2ccccc2c(=O)n1Cc1ccccc1	-4.2	0.4	-14.2	15.2	-15.2
CC(=O)NC(N(C#N)c1nc(Cl)nc(N(C)C)n1)C(Cl)(Cl)Cl (centres undefined)	0.8	3.6	0.2	0.6	-0.6
COc1ccc(C(=O)C2CCCN(C(=O)c3c4c(nn3C)CCCC4)C2)cc1F (centres undefined)	-0.5	-0.8	0.8	-8.0	8.0
COCCNC(=S)Nc1cc2oc3ccccc3c2cc1OC	-0.3	31.3*	1.4	-92.6	92.6*
COc1ccc(C2CC(c3ccc(Cl)cc3)=NN2c2ccc(S(N)(=O)=O)cc2)cc1 (centres undefined)	-0.3	-1.0	-6.1	-45.2	45.2
O=C(c1ccccc1F)N(Cc1ccc2c(c1)OCO2)Cc1cc2cc3c(cc2n2nnnc12)OCO3	-0.8	0.9	-0.6	.	71.8*
Cn1c(CNC(=O)c2ccc(Cl)cc2)nnc1SCC(=O)N1CCOCC1	0.1	.	9.5	5.4	-5.4
CS(=O)(=O)N(CC(=O)Nc1ccc(S(=O)(=O)N2CCCC2)cc1)c1cccc(F)c1	-0.7	2.2	-5.2	2.6	-2.6
SMILES	CAL PDZ FP-1	CAL PDZ FP-2	dFosB act	SR-BI DiI-HDL act	SR-BI DiI inh
O=C(COc1ccccc1)NCc1n[nH]c(=S)n1-c1ccccc1	-1.1	-4.1	-7.8	9.1	-9.1
COc1ccccc1C(=O)Nc1cccc2nc(C)ccc12	8.1	82.0*	-9.1	-34.2	34.2
CCN(CC)S(=O)(=O)c1cc(NC(=O)c2ccc(Br)s2)ccc1C	-1.9	5.1	-9.2	-75.1	75.1*
CCCN1CCN(S(=O)(=O)c2ccc3c(c2)CCC(=O)N3)CC1	-0.7	45.7*	5.7	17.9	-17.9
CCCS(=O)(=O)N1CCC(C(=O)N2CCOCC2)CC1	-0.1	-4.8	3.0	67.9*	-67.9
Cc1cc(Br)ccc1SCC(=O)OCC(O)=C(C#N)c1nc2ccccc2[nH]1	-0.4	1.0	-6.4	11.3	-11.3
Cc1nn(-c2ccccc2)c2c1C(c1ccc([N+](=O)[O-])cc1)N1C(=N2)C(=O)Nc2ccccc21 (centres undefined)	-11.8	-4.5	7.9	-2.2	2.2
CS(=O)(=O)Oc1ccc(Br)c2cccnc12	-1.0	74.3*	-1.4	4.1	-4.1
COc1ccc(C2CC(=O)c3c(C)nc(N4CCN(c5ccccc5)CC4)nc3C2)cc1 (centres undefined)	-0.8	37.8*	-1.1	-17.6	17.6
Cc1ccc(NC(=O)CC2=NC(=O)C(CC(=O)Nc3ccccc3C)S2)cc1 (centres undefined)	-0.3	-0.7	34.1*	-37.3	37.3
CCCS(=O)(=O)N1CCC(C(=O)N2CCCC2)CC1	-0.2	1.8	-3.9	16.1	-16.1
COc1cccc2nc3c(C(=O)NCCN(C)C)cccc3cc12	-1.2	-4.4	-38.9	-7.4	7.4
CCCOc1ccc(C2c3c(oc4cc(C)c(C)cc4c3=O)C(=O)N2CCCN(C)C)cc1OCC (centres undefined)	-0.1	1.8	14.5	3.4	-3.4
CCC(=O)NC(=S)Nc1cccc(NC(=O)CC)c1	0.5	-2.3	-1.4	-8.5	8.5
CCCCn1c(N)c(N(C)C(=O)C2CCCC2)c(=O)[nH]c1=O	-0.2	42.7*	-3.0	14.0	-14.0
C=CCN(c1ccccc1C(=O)O)S(=O)(=O)c1ccc(C)cc1	0.6	-0.3	-11.5	3.0	-3.0
COC(=O)Cc1nnc(Nc2cccc(C)c2)c2ccccc12	-0.9	30.1*	8.4	-11.5	11.5
O=C(COC(=O)C1CC1)NCCc1ccccc1	-1.6	-2.3	-7.7	0.1	-0.1
Cc1ccc(OCC(=O)OCc2nc3scc(-c4ccccc4)c3c(=O)[nH]2)cc1C	-2.3	1.6	1.0	-67.2	67.2
Cc1c(C(=O)Nc2ccc(F)c(F)c2)oc2ccc(S(=O)(=O)N3CCCCC3)cc12	-2.0	-1.7	-21.7	-75.1	75.1*
CSc1nc(N)nc2c1ncn2CC(=O)NCc1ccc2c(c1)OCO2	0.1	-2.8	20.2*	13.3	-13.3
CN(C)CCNc1nc(S(=O)(=O)c2ccccc2)c(Cl)s1	-0.9	82.6*	3.1	14.1	-14.1
CCCNC(=O)CCCCn1c(=S)[nH]c2c([nH]c3ccc(OC)cc32)c1=O	0.5	.	10.1	10.9	-10.9
CCOCCCNC(=S)N(CCCN(C)C)Cc1cc2cc3c(cc2[nH]c1=O)OCCO3	-1.7	4.9	-4.3	18.0	-18.0
CCOC(=O)N1CCC(NC(=S)Nc2ccc3nc(N4CCN(C)CC4)cc(C)c3c2)CC1	0.9	-2.4	-6.3	111.6*	-111.6
Cc1csc(NC(=O)c2ccc(Br)s2)n1	-1.4	-4.4	-9.4	-9.8	9.8
